Experimental findings from ChEMBL document CHEMBL1146074, “Design and synthesis of 1-indol-1-yl-propan-2-ones as inhibitors of human cytosolic phospholipase A2alpha” (J Med Chem, 2006) are described below.

A word on the inhibition: it is the relative decrease from the control value, in per cent. What is called IC50 is the concentration at which inhibition is half-maximal. The low end stands for inhibition by little substance, the high end for a need for much substance.

Calls of active or inactive are those of the source. The calls are words filed in the database; no cut-off is given here.

Test [1] has as its target T1, Cytosolic phospholipase A2 (Homo sapiens) (UniProt P47712).
T1 sequence (whole entry): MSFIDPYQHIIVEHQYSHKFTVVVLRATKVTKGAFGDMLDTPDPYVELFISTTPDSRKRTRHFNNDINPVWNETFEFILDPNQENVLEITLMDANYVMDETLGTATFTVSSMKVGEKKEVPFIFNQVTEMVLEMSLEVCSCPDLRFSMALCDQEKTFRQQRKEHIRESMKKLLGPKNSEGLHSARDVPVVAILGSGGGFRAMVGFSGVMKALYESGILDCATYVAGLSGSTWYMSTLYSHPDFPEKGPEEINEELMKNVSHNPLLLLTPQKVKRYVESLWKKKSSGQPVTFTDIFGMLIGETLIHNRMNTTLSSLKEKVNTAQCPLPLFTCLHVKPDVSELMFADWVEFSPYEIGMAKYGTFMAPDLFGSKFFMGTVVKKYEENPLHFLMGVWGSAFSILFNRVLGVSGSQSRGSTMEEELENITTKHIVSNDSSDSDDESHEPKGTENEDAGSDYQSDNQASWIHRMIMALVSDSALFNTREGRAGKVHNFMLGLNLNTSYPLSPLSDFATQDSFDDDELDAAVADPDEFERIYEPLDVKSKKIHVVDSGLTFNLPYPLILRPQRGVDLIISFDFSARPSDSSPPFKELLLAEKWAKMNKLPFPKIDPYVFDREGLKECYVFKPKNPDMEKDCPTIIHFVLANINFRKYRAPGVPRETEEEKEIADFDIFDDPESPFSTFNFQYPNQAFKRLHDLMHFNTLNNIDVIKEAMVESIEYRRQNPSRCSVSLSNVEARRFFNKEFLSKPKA
Briefly: Inhibition of cPLA2-alpha activity assessed by A23187-induced arachidonic acid release in human platelet at 10 uM. Type of test: functional. In short, it runs like this:
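Intact human platelets, with the dual cyclooxygenase/12-lipoxygenase inhibitor ETYA added, stimulated with calcium ionophore A23187 (1 µM final) for 1 min. Arachidonic acid released was measured by reversed-phase HPLC with UV at 200 nm, using 3-(4-decyloxyphenyl)propanoic acid as internal standard. Percent inhibition was read at 10 µM test compound. Cell lysis was checked by turbidimetry.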

For test [2], the target named is T1, Cytosolic phospholipase A2 (Homo sapiens). Nature of the test: Inhibition of human isolated cPLA2-alpha by vesicle assay at 10 uM.
Test [3] addresses T2, Cytosolic phospholipase A2 (Homo sapiens, UniProt P47712).
T2 sequence (P47712 whole entry): T1 sequence (whole entry)
Nature of the test: Inhibition of cPLA2alpha activity assessed by A23187-induced arachidonic acid release in human platelet. Type of test: functional. In a few lines:
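Intact human platelets stimulated with calcium ionophore A23187 (1 µM final) for 1 min, with ETYA added to block cyclooxygenase-1 and 12-lipoxygenase. Released arachidonic acid was measured by RP18 HPLC (acetonitrile/10 mM ammonium phosphate pH 7.4, 50:50) with UV at 200 nm, using an internal standard. IC50 values are means of at least two independent determinations.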

The target of test [4] is T2, Cytosolic phospholipase A2. Briefly: Inhibition of human isolated cPLA2-alpha by vesicle assay. In short, it runs like this:
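Test compounds were at most 10 µM. Arachidonic acid formed was cleaned up by solid-phase extraction and quantified by reversed-phase HPLC with UV at 200 nm. IC50 values are means of at least two independent determinations.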

Test [5] has as its target T2, Cytosolic phospholipase A2. Nature of the test: Inhibition of cPLA2-alpha activity assessed by TPA-induced arachidonic acid release in human platelet. It is filed as functional. In a few lines: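 Intact human platelets stimulated with TPA (2 µM final) for 60 min, with the cyclooxygenase/12-lipoxygenase inhibitor ETYA added. Released arachidonic acid was quantified by RP18 HPLC with UV at 200 nm, using an internal standard. Parallel incubations without TPA were used to calculate specific hydrolysis. IC50 values are means of at least two independent determinations.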

Compound `CCCCCCCCc1ccc(OCC(=O)Cn2ccc3ccccc32)cc1` returned an inhibition in test [1] of 43%. Further, in test [2], the inhibition entry was “inactive”.

As for `CCCCCCCCc1ccc(OCC(=O)Cn2ccc3cc(C=O)ccc32)cc1`, the IC50 was found to be 4900 nM in test [3] and 4300 nM in test [4].

On to `CCCCCCCCc1ccc(OCC(=O)Cn2ccc3cc(C(=O)OC)ccc32)cc1`, for which the inhibition stood at 40% in test [1] and 36% in test [2].

As to `CCCCCCCCCCOc1ccc(OCC(=O)Cn2ccc3cc(C(=O)O)ccc32)cc1`, the values for the IC50 in test [5], in test [3] and in test [4] were 7.8 nM, 210 nM and 20 nM, respectively.

Turning to `CCCCCCCCc1ccc(OCC(=O)Cn2ccc3ccc(C(=O)O)cc32)cc1`, the IC50 in test [3] was found to be 4700 nM; in test [4], 1100 nM.

As to `CCCCCCCCc1ccc(OCC(=O)Cn2ccc3cc(OC)ccc32)cc1`, the inhibition in test [1] was determined as 37%. The inhibition entry in test [2] is “inactive”.

Take `CCCCCCCCc1ccc(OCC(=O)Cn2cc(C(C)=O)c3cc(C(=O)O)ccc32)cc1`: the IC50 in test [5] worked out at 6.4 nM; in test [3], 1000 nM; in test [4] it was 16 nM.

With `CCCCCCCCc1ccc(OCC(=O)Cn2cc(C(C)(C)C)c3cc(C(=O)O)ccc32)cc1`, the IC50 in test [5] is 230 nM; in test [3], 3300 nM; in test [4], 340 nM.

Consider `CCCCCCCCc1ccc(OCC(=O)Cn2cc(C(=O)O)c3ccccc32)cc1`, for which the inhibition in test [1] and in test [2] was 40% in each case.

In the case of `CCCCCCCCc1ccc(OCC(=O)Cn2ccc3cc(C(N)=O)ccc32)cc1`, the IC50 in test [3] came out at 770 nM; in test [4], 120 nM.

On to `CCCCCCCCc1ccc(OCC(=O)Cn2ccc3cc(Cl)ccc32)cc1`, for which the inhibition entry in test [1] and in test [2] was “inactive” throughout.

With `CCCCCCCCc1ccc(OCC(=O)Cn2c(C(=O)O)cc3ccccc32)cc1`, half-maximal inhibition in test [3] (IC50) was put at 8000 nM. The inhibition result in test [2] is “inactive”.

`CCCCCCCCc1ccc(OCC(=O)Cn2ccc3c(C(=O)O)cccc32)cc1`: the inhibition in test [1] and in test [2] was 40% each time.

With `CCCCCCCCc1ccc(OCC(=O)Cn2cc(C#N)c3cc(C(=O)O)ccc32)cc1`, the values for the IC50 in test [5], in test [3] and in test [4] were 11 nM, 370 nM and 15 nM, respectively.

Regarding `CCCCCCCCCCOc1ccc(OCC(=O)Cn2cc(C(=O)OC)c3cc(C(=O)O)ccc32)cc1`, the IC50 in test [5] stood at 0.9 nM; in test [3], 570 nM; in test [4] it was 4.3 nM.

With `CCCCCCCCc1ccc(OCC(=O)Cn2ccc3cc(C#N)ccc32)cc1`, the inhibition stood at 46% in test [1] and 25% in test [2].

For the compound `CCCCCCCCc1ccc(OCC(=O)Cn2cc(C(=O)OC)c3cc(C(=O)O)ccc32)cc1`, the results for the IC50 in test [5], in test [3] and in test [4] were 1.1 nM, 1400 nM and 4.9 nM, respectively.

Take `CCCCCCCCc1ccc(OCC(=O)Cn2cc(C=O)c3cc(C(=O)O)ccc32)cc1`: the IC50 in test [5] was 9.7 nM; in test [3], 380 nM; in test [4], 16 nM.

For `CCCCCCCCc1ccc(OCC(=O)Cn2cc(C(=O)O)c3cc(C(=O)O)ccc32)cc1`, the IC50 was 560 nM in test [5], 6500 nM in test [3] and 890 nM in test [4].

`CCCCCCCCc1ccc(OCC(=O)Cn2cc(Cl)c3cc(C(=O)O)ccc32)cc1`: the values for the IC50 in test [5], in test [3] and in test [4] were 120 nM, 1500 nM and 110 nM, respectively.

In turn, `CCCCCCCCCCOc1ccc(OCC(=O)COc2ccc(C(=O)O)cc2)cc1` returned an IC50 in test [3] of 250 nM.

In the case of `CCCCCCCCc1ccc(OCC(=O)Cn2ccc3cc(C(=O)O)ccc32)cc1`, the IC50 was 18 nM in test [5] and 410 nM in test [3].

As for `CCCCCCCCc1ccc(OCC(=O)Cn2ccc3cc(C)ccc32)cc1`, the inhibition result in test [1] and in test [2] was “inactive” each time.
